pEC50: −log10 of the molar value. In brackets after ≈: the same amount, converted by molar mass.

Here are results for 27 compounds from ChEMBL document CHEMBL1148744, “Synthesis and antiviral and cytostatic evaluations of the new C-5 substituted pyrimidine and furo[2,3-d]pyrimidine 4',5'-didehydro-L-ascorbic acid derivatives” (J Med Chem, 2007).

The nature of data set [1]: Cytotoxicity against human HEL cells assessed as alteration in cell morphology. Format: cell-based. In a few lines: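 Confluent human embryonic lung (HEL) fibroblast cultures were exposed to a range of compound concentrations. Cells were examined microscopically for any detectable change in normal morphology. The minimum cytotoxic concentration (MCC) was the lowest concentration causing such a change.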

In data set [2] the test system is Mammalian orthoreovirus 1. Briefly: Antiviral activity against Reovirus 1 in Vero cells assessed as reduction of virus-induced cytopathogenicity. Format: functional. A general note: Damage to the host cells serves as the signal in cytopathic effect assays.
A further data set has as its system Sindbis virus. The data set can be described thus: Antiviral activity against Sindbis virus in Vero cells assessed as reduction of virus-induced cytopathogenicity. The format is functional.
The subject of data set [3] is Vesicular stomatitis virus. Briefly: Antiviral activity against VSV in HeLa cells assessed as reduction of virus-induced cytopathogenicity. Format: functional.
For the next data set, the system named is Coxsackievirus B4. The data set can be described thus: Antiviral activity against Coxsackie virus B4 in Vero cells assessed as reduction of virus-induced cytopathogenicity. Format: functional. The settings on record: Enterovirus B.
Data set [4] has as its system Respiratory syncytial virus. Briefly: Antiviral activity against RSV in HeLa cells assessed as reduction of virus-induced cytopathogenicity. The note with it: human respiratory syncytial virus. The format is functional.
The subject of a further data set is Punta Toro virus. Briefly: Antiviral activity against Punta Toro virus in Vero cells assessed as reduction of virus-induced cytopathogenicity. The format is functional.
Another data set deals with Human respirovirus 3. The data set can be described thus: Antiviral activity against Parainfluenza 3 virus in Vero cells assessed as reduction of virus-induced cytopathogenicity. Format: functional.
Data set [5] is described as follows: Cytotoxicity against human HEL cells assessed as reduction of cell growth. The format is cell-based. Put shortly:
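HEL cells were seeded at 5 × 10^3 cells/well and allowed to proliferate for 24 h. Medium with graded compound concentrations was then added, followed by 3 days at 37 °C. Cell number was counted with a Coulter counter.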

The next data set relates to Human alphaherpesvirus 2. Briefly: Antiviral activity against HSV2 G in HEL cells assessed as reduction of virus-induced cytopathogenicity. The format is functional. The settings on record: Human alphaherpesvirus 2, G.
The test system of data set [6] is Human alphaherpesvirus 3. The data set can be described thus: Antiviral activity against thymidine kinase deficient VZV 07/1 in human HEL cells after 7 days. The format is functional, organism-based. The note with it: Human alphaherpesvirus 3, 07/1, HEL, 168 h.
For data set [7], the system named is Human alphaherpesvirus 3. Briefly: Antiviral activity against thymidine kinase-positive VZV OKA in human HEL cells after 7 days. Format: functional, organism-based. The settings on record: Human alphaherpesvirus 3, OKA, 168 h.
Data set [8] deals with Human betaherpesvirus 5. The data set can be described thus: Antiviral activity against CMV AD169 in human HEL cells after 7 days. The note with it: Human betaherpesvirus 5, AD169, HEL, 168 h. The format is functional, organism-based. In a few lines:
(§1)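 Confluent HEL fibroblasts were infected at 100 PFU per well. After 2 h, residual virus was removed and cells were kept in MEM with serial compound concentrations for 7 days at 37 °C. Cytopathogenicity or plaques were scored microscopically after ethanol fixation and Giemsa staining.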

For data set [9], the system named is Human betaherpesvirus 5. The data set can be described thus: Antiviral activity against CMV Davis in human HEL cells after 7 days. The format is functional, organism-based. The settings on record: Human betaherpesvirus 5, Davis, 168 h. In a few lines: as §1
For a further data set, the system named is Human alphaherpesvirus 1. Briefly: Antiviral activity against HSV1 KOS in HEL cells assessed as reduction of virus-induced cytopathogenicity. The format is functional. The settings on record: Human alphaherpesvirus 1, KOS.

`CCCCCC(O)c1cc2cn(C/C=C3\OC(=O)C(OCc4ccccc4)=C3OCc3ccccc3)c(=O)nc2o1` (stereo unspecified): the MCC in [1] was at least 100 µM.
On the same count and under the same terms, in the case of `C#CCCCc1cc2cn(C/C=C3\OC(=O)C(OCc4ccccc4)=C3OCc3ccccc3)c(=O)nc2o1` it was over 100 µM; in that of `CCCCC#Cc1cn(C/C=C2\OC(=O)C(OCc3ccccc3)=C2OCc2ccccc2)c(=O)[nH]c1=O`, at least 100 µM.
Same read-out and setting: in the case of `CCCCCc1ccc(C#Cc2cn(C/C=C3\OC(=O)C(OCc4ccccc4)=C3OCc3ccccc3)c(=O)[nH]c2=O)cc1` it was at least 4 µM; in that of `CCCCCC(O)C#Cc1cn(C/C=C2\OC(=O)C(OCc3ccccc3)=C2OCc2ccccc2)c(=O)[nH]c1=O` (stereo unspecified), at least 100 µM.
On to `O=C1O/C(=C\Cn2cc(C#Cc3ccc(Br)cc3)c(=O)[nH]c2=O)C(OCc2ccccc2)=C1OCc1ccccc1`, for which the MCC in [1] was at least 4 µM.
The same measure, in the same setting: in the case of `Cc1ccc(C#Cc2cn(C/C=C3\OC(=O)C(OCc4ccccc4)=C3OCc3ccccc3)c(=O)[nH]c2=O)cc1` it was 60 µM; in that of `CCCCCc1cc2cn(C/C=C3\OC(=O)C(OCc4ccccc4)=C3OCc3ccccc3)c(=O)nc2o1`, 100 µM; in that of `CCCCCc1ccc(-c2cc3cn(C/C=C4\OC(=O)C(OCc5ccccc5)=C4OCc4ccccc4)c(=O)nc3o2)cc1`, at least 20 µM.
The same measure, in the same setting: the result for `CCCCCCCCC#Cc1cn(C/C=C2\OC(=O)C(OCc3ccccc3)=C2OCc2ccccc2)c(=O)[nH]c1=O` reads 100 µM; that for `C#CCCCC#Cc1cn(C/C=C2\OC(=O)C(OCc3ccccc3)=C2OCc2ccccc2)c(=O)[nH]c1=O`, at least 20 µM.
Still for that read-out and setting: the result for `CCCCc1cc2cn(C/C=C3\OC(=O)C(OCc4ccccc4)=C3OCc3ccccc3)c(=O)nc2o1` reads 20 µM; that for `CCCCc1ccc(C#Cc2cn(C/C=C3\OC(=O)C(OCc4ccccc4)=C3OCc3ccccc3)c(=O)[nH]c2=O)cc1`, 60 µM; that for `CCCCCCC#Cc1cn(C/C=C2\OC(=O)C(OCc3ccccc3)=C2OCc2ccccc2)c(=O)[nH]c1=O`, 20 µM.
For the compound `O=C1O/C(=C\Cn2cc3cc(CCc4ccccc4)oc3nc2=O)C(OCc2ccccc2)=C1OCc1ccccc1`, the MCC in [1] is 100 µM.
With `CCCCCCc1cc2cn(C/C=C3\OC(=O)C(OCc4ccccc4)=C3OCc3ccccc3)c(=O)nc2o1`, the MCC in [1] came out at 100 µM.
The same measure, in the same setting: the result for `O=C1O/C(=C\Cn2cc3cc(-c4ccc(Br)cc4)oc3nc2=O)C(OCc2ccccc2)=C1OCc1ccccc1` reads at least 20 µM; that for `Cc1ccc(-c2cc3cn(C/C=C4\OC(=O)C(OCc5ccccc5)=C4OCc4ccccc4)c(=O)nc3o2)cc1`, 100 µM.
As for `CCCCc1ccc(-c2cc3cn(C/C=C4\OC(=O)C(OCc5ccccc5)=C4OCc4ccccc4)c(=O)nc3o2)cc1`, in [1], the MCC was at least 20 µM.
On the same count and under the same terms, in the case of `CCCCCCCCc1cc2cn(C/C=C3\OC(=O)C(OCc4ccccc4)=C3OCc3ccccc3)c(=O)nc2o1` it was 100 µM; in that of `CCCCCC#Cc1cn(C/C=C2\OC(=O)C(OCc3ccccc3)=C2OCc2ccccc2)c(=O)[nH]c1=O`, 20 µM.
Turning to `Nc1ncnc2c1ncn2C[C@H](O)CO` [(S)-DHPA], the MIC in data set [2] was 250 µM (≈ 52.3 µg/mL); in the data set on Sindbis virus it was over 250 µM; in data set [3], over 250 µM; in the data set on Coxsackievirus B4 it was over 250 µM; in data set [4], over 250 µM; in the data set on Punta Toro virus it was over 250 µM. For the same compound, the MIC in the data set on Human respirovirus 3 turned out to be 50 µM (≈ 10.5 µg/mL).
One may read the CC50 as the concentration giving 50% cytotoxicity. As to `Nc1nc2c(ncn2COCCO)c(=O)[nH]1` [ACYCLOVIR], the MCC in [1] is over 1780 µM. The CC50 in data set [5] is 545 µM. The MIC with Human alphaherpesvirus 2 stood at 0.4 µM (≈ 0.0901 µg/mL).
For orientation: pEC50 means −log10 of the EC50, conventionally taken in molar units. Low readings indicate a large EC50, high ones a small EC50. Turning to `O=c1[nH]c(=O)n([C@H]2C[C@H](O)[C@@H](CO)O2)cc1/C=C/Br` [BRIVUDINE], the MIC (in data set [2]; with Sindbis virus; in [3]; in the data set on Coxsackievirus B4; in data set [4]; in the data set with Punta Toro virus) was over 250 µM throughout. Besides, the MIC in the data set with Human alphaherpesvirus 2 was 10 µM (≈ 3.33 µg/mL); in the data set with Human respirovirus 3, over 250 µM. For the same compound, in data set [1], the MCC was at least 1200 µM. For the same compound, the pEC50 in the data set with Human alphaherpesvirus 3 [6] is 3.77; in the data set on Human alphaherpesvirus 3 [7], 7.85. Moreover, in data set [5], the CC50 stood at 270 µM.
Turning to `Nc1ccn(C[C@@H](CO)OCP(=O)(O)O)c(=O)n1` [CIDOFOVIR], the MCC in [1] was at least 1270 µM. Further, the CC50 in data set [5] turned out to be 133 µM. Moreover, the pEC50 in the data set with Human betaherpesvirus 5 [8] and in the data set on Human betaherpesvirus 5 [9] was 6.17 in each case.
For the compound `Nc1nc2c(ncn2COC(CO)CO)c(=O)[nH]1` [GANCICLOVIR], in data set [1], the MCC was at least 1580 µM. The CC50 in data set [5] turned out to be 262 µM. The MIC in the data set with Human alphaherpesvirus 2 came out at 0.0064 µM (≈ 0.00163 µg/mL); with Human alphaherpesvirus 1, 0.032 µM (≈ 0.00817 µg/mL). For the same compound, the pEC50 in the data set with Human betaherpesvirus 5 [9] was 5.59.
As for `NC(=O)c1ncn([C@@H]2O[C@H](CO)[C@@H](O)[C@H]2O)n1` [RIBAVIRIN], the MIC in [2] is 150 µM (≈ 36.6 µg/mL); in the data set with Sindbis virus, over 250 µM; in data set [3] it was over 250 µM; in the data set on Coxsackievirus B4 it was over 250 µM; in [4], 150 µM (≈ 36.6 µg/mL); with Punta Toro virus, 250 µM (≈ 61.1 µg/mL). For the same compound, the MIC was 250 µM (≈ 61.1 µg/mL) with Human alphaherpesvirus 2, 250 µM (≈ 61.1 µg/mL) in the data set on Human alphaherpesvirus 1 and 150 µM (≈ 36.6 µg/mL) in the data set with Human respirovirus 3.
